From ChEMBL document CHEMBL1152519, “Synthesis, structural activity-relationships, and biological evaluation of novel amide-based allosteric binding site antagonists in NR1A/NR2B N-methyl-D-aspartate receptors” (Bioorg Med Chem, 2009)
The source made the active and inactive calls. No cut-off for these calls is given here.

Experiments:
[1] = biological target: T1, Glutamate NMDA receptor; GRIN1/GRIN2B (Homo sapiens, UniProt Q05586+Q13224); assay: Antagonist activity at human recombinant NR1/NR2B receptor expressed in frog oocytes assessed as inhibition of glutamate/glycine-induced current at 3 uM by two electrode voltage clamp method; assay type: functional, cell-based; conditions: Oocyte
[2] = biological target: Glutamate NMDA receptor; Grin1/Grin2a (Rattus norvegicus, UniProt P35439+Q00959); assay: Antagonist activity at rat recombinant NR1/NR2A receptor expressed in Xenopus laevis oocytes assessed as inhibition of glutamate/glycine-induced current by two electrode voltage clamp method; assay type: functional, cell-based, Oocyte
In short: (§1)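 Xenopus oocytes expressing NR1/NR2 (wild type or amino terminal domain deletion mutant) recorded by TEVC at −40 mV, room temperature, pH 7.4–7.6, with EDTA 10 μM. Maximal glutamate/glycine applied alone, then with 5–8 successive compound concentrations. Leak-corrected; responses under 50 nA excluded. IC50 from fitted composite curve. NR1/NR2A oocytes were pre-incubated in 50 μM BAPTA-AM.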

[3] = biological target: Glutamate NMDA receptor; Grin1/Grin2c (Rattus norvegicus, UniProt P35439+Q00961); assay: Antagonist activity at rat recombinant NR1/NR2C receptor expressed in Xenopus laevis oocytes assessed as inhibition of glutamate/glycine-induced current by two electrode voltage clamp method; assay type: functional, cell-based, Oocyte; in short: as §1
[4] = biological target: Ionotropic glutamate receptor NMDA 1/2D (Rattus norvegicus, UniProt P35439+Q62645); assay: Antagonist activity at rat recombinant NR1/NR2D receptor expressed in Xenopus laevis oocytes assessed as inhibition of glutamate/glycine-induced current by two electrode voltage clamp method; assay type: functional, cell-based, Oocyte; in short: as §1
[5] = biological target: Glutamate receptor 1 (Rattus norvegicus) (UniProt P19490); assay: Antagonist activity at rat recombinant GluR1 expressed in Xenopus laevis oocytes assessed as inhibition of glutamate-induced current at 3 uM by two electrode voltage clamp method; assay type: functional, cell-based; conditions: Oocyte
Sequence of Glutamate receptor 1 (Rattus norvegicus) (P19490 whole entry): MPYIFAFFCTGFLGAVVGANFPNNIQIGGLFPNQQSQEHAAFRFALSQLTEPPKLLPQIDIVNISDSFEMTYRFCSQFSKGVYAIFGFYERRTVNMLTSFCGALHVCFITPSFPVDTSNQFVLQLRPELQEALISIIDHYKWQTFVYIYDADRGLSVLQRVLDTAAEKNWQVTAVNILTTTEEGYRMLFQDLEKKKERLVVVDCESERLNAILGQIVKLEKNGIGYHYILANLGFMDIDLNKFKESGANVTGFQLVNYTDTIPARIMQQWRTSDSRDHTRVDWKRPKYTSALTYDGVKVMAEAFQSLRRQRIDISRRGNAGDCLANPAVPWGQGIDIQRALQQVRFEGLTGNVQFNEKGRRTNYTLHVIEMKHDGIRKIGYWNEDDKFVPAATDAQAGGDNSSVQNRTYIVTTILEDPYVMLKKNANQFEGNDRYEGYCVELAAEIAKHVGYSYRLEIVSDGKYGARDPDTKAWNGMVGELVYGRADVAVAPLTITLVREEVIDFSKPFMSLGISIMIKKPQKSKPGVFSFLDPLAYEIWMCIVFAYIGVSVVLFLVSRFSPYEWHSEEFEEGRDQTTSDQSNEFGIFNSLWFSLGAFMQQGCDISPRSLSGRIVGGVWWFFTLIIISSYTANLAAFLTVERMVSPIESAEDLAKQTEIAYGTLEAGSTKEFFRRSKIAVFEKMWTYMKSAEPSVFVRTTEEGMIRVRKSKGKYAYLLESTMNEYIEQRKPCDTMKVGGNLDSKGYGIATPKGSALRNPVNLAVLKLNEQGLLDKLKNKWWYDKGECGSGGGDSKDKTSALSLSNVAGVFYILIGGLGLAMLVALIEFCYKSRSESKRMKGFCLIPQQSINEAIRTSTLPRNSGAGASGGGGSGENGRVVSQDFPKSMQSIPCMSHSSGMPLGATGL
In short: (§2)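 GluR1 homomers expressed from 5–10 ng cRNA in Xenopus oocytes. Clamped at −40 mV. Currents evoked by 100 μM glutamate with 3 μM compound, expressed as % of control without compound. Mean ± SEM, 4–10 oocytes; paired t-test.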

Rattus norvegicus = organism: Rattus norvegicus; assay: Inhibition of voltage-gated sodium channel in Sprague-Dawley rat cortical neuron at 3 uM by whole cell patch clamp technique
[6] = biological target: T2, Glutamate NMDA receptor; Grin1/Grin2b (Rattus norvegicus) (UniProt P35439+Q00960); assay: Antagonist activity at rat recombinant NR1/NR2B receptor expressed in Xenopus laevis oocytes assessed as noncompetitive inhibition of glutamate/glycine-induced current at 0.054 uM by two electrode voltage clamp method; assay type: functional, cell-based; conditions: Oocyte
In short: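 TEVC on rat NR1/NR2B oocytes at −40 mV. Inhibition by 0.054 μM compound measured while glutamate or glycine was raised 10-fold above the control 50 μM glutamate/30 μM glycine. Response given as percent of control; n = 4.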

[7] = biological target: Glutamate NMDA receptor; Grin1/Grin2b (Rattus norvegicus, UniProt P35439+Q00960); assay: Antagonist activity at wild type rat NR1/NR2B receptor expressed in Xenopus laevis oocytes assessed as inhibition of glutamate/glycine-induced current by two electrode voltage clamp method; assay type: functional, cell-based, Oocyte; in short: as §1
[8] = Antagonist activity at rat NR1/NR2B receptor deltaATD mutant expressed in Xenopus laevis oocytes assessed as inhibition of glutamate/glycine-induced current by two electrode voltage clamp method; assay type: functional, cell-based; conditions: Oocyte; in short: as §1
MDCK [9] = assay: Apparent permeability from apical to basolateral side of MDR1-expressing MDCK cells at 5 uM after 2 hrs by LC-MS/MS analysis; assay type: ADME, cell-based, Canis lupus familiaris; conditions: dog
In short: (§3)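 MDR1-MDCK monolayers grown 7–11 days on Transwells. Compound at 5 μM in HBSS pH 7.4 (final DMSO ≤1%) added apically (A–B) or basally (B–A). Incubated 2 h at 37 °C; both compartments quantified by LC–MS/MS against a >4-point calibration. Papp given in ×10−6 cm/s; efflux ratio = B–A/A–B. Duplicates.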

MDCK [10] = assay: Apparent permeability from basolateral to apical side of MDR1-expressing MDCK cells at 5 uM after 2 hrs by LC-MS/MS analysis; assay type: ADME, cell-based, Canis lupus familiaris; conditions: dog; in short: as §3
[11] = biological target: Glutamate NMDA receptor; Grin1/Grin2a (Rattus norvegicus) (UniProt P35439+Q00959); assay: Antagonist activity at rat recombinant NR1/NR2A receptor expressed in Xenopus laevis oocytes assessed as inhibition of glutamate/glycine-induced current at 3 uM by two electrode voltage clamp method relative to control; assay type: functional, cell-based; conditions: Oocyte
In short: (§4)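 Xenopus oocytes injected with NR1-1a (3–5 ng) plus NR2A, 2B, 2C or 2D cRNA (7–10 ng), kept at 15 °C. Voltage clamp at −40 mV. Responses to 50 μM glutamate + 30 μM glycine with 3 μM compound, as % of response without compound. NR2A oocytes pre-loaded with 50 μM BAPTA-AM. Mean ± SEM, 4–10 oocytes; paired t-test.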

[12] = biological target: T2, Glutamate NMDA receptor; Grin1/Grin2b (Rattus norvegicus); assay: Antagonist activity at rat recombinant NR1/NR2B receptor expressed in Xenopus laevis oocytes assessed as inhibition of glutamate/glycine-induced current at 3 uM by two electrode voltage clamp method relative to control; assay type: functional, cell-based; conditions: Oocyte; in short: as §4
[13] = biological target: Glutamate NMDA receptor; Grin1/Grin2c (Rattus norvegicus) (UniProt P35439+Q00961); assay: Antagonist activity at rat recombinant NR1/NR2C receptor expressed in Xenopus laevis oocytes assessed as inhibition of glutamate/glycine-induced current at 3 uM by two electrode voltage clamp method relative to control; assay type: functional, cell-based; conditions: Oocyte; in short: as §4
[14] = biological target: Ionotropic glutamate receptor NMDA 1/2D (Rattus norvegicus) (UniProt P35439+Q62645); assay: Antagonist activity at rat recombinant NR1/NR2D receptor expressed in Xenopus laevis oocytes assessed as inhibition of glutamate/glycine-induced current at 3 uM by two electrode voltage clamp method relative to control; assay type: functional, cell-based; conditions: Oocyte; in short: as §4
[15] = biological target: Glutamate receptor 1 (Rattus norvegicus) (UniProt P19490); assay: Antagonist activity at rat recombinant GluR1 expressed in Xenopus laevis oocytes assessed as inhibition of glutamate-induced current at 3 uM by two electrode voltage clamp method relative to control; assay type: functional, cell-based; conditions: Oocyte; in short: as §2
[16] = biological target: T1, Glutamate NMDA receptor; GRIN1/GRIN2B; assay: Antagonist activity at human recombinant NR1/NR2B receptor expressed in frog oocytes assessed as inhibition of glutamate/glycine-induced current by two electrode voltage clamp method; assay type: functional, cell-based, Oocyte
In short: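 Human NR1/NR2B cRNA injected into Xenopus oocytes. Two-electrode voltage clamp at −40 mV, 23 °C, 2–7 d after injection. Glutamate/glycine (50–100 μM/30 μM) applied, then with 5–8 compound concentrations. Bath contains 10 μM EDTA; leak-corrected.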

[17] = biological target: Glutamate receptor ionotropic, NMDA 2B (Rattus norvegicus, UniProt Q00960); assay: Displacement of [3H]ifenprodil form NR2B receptor in Wistar rat cerebral cortex membrane; assay type: tissue-based
[18] = biological target: Glutamate receptor ionotropic, NMDA 1/NMDA 2B (Mus musculus, UniProt P35438+Q01097); assay: Antagonist activity at mouse recombinant NR1/NR2B receptor expressed in frog oocytes assessed as inhibition of glutamate/glycine-induced current by two electrode voltage clamp method; assay type: functional, cell-based, Oocyte
Sequence of Glutamate receptor ionotropic, NMDA 1/NMDA 2B (Q01097 whole entry, other chains not shown): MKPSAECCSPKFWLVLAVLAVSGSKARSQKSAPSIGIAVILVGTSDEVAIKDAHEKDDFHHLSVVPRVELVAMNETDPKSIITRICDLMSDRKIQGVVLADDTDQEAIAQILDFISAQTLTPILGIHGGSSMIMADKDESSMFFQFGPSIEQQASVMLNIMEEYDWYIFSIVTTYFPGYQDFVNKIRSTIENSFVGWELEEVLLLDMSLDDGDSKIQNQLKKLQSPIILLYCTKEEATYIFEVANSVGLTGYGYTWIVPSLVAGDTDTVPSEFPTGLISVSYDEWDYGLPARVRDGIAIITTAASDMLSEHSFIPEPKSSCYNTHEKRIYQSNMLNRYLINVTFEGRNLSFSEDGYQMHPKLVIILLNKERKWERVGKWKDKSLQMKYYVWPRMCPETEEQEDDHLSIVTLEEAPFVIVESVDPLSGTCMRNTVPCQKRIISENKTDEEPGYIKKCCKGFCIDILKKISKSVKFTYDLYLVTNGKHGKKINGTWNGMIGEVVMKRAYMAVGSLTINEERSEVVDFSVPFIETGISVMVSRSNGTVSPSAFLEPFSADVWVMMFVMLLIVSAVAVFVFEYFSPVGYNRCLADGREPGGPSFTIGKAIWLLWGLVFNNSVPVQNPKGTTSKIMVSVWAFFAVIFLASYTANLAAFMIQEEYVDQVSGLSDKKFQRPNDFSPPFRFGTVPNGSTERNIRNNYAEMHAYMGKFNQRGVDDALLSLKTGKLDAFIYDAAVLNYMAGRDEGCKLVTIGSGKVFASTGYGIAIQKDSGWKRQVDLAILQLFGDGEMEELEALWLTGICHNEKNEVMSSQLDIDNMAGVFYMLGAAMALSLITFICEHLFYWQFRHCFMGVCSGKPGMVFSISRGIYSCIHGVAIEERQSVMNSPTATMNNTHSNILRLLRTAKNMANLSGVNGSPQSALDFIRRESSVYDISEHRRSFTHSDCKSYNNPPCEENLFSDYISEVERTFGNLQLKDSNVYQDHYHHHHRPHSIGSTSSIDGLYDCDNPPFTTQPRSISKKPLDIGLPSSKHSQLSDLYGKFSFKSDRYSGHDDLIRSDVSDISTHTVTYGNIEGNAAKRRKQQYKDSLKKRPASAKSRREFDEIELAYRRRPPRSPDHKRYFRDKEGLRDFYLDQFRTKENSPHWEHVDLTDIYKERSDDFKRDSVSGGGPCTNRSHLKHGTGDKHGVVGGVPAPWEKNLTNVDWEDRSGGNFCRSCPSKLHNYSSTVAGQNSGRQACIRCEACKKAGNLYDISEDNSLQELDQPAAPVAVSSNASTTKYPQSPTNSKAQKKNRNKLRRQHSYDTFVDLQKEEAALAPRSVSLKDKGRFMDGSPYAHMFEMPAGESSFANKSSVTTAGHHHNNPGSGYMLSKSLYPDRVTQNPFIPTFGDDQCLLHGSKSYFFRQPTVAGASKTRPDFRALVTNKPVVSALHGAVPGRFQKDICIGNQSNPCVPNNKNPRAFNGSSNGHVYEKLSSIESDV
In short: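 Xenopus oocytes injected with 3–5 ng NR1 and 7–10 ng NR2 cRNA, kept in Barth's solution at 15 °C, recorded 2–7 d later at 23 °C under two-electrode voltage clamp at −40 mV. Bath was 90 NaCl, 1 KCl, 10 HEPES, 0.5 BaCl2 (mM), pH 7.4/7.6, plus 10 μM EDTA. Glutamate (50–100 μM) plus glycine 30 μM was applied, then 5–8 inhibitor concentrations. Leak-corrected; n = 11 oocytes from 2 frogs.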

`CS(=O)(=O)Nc1ccc(OCC(=O)NCCNc2ccc(Cl)c(Cl)c2)cc1` gave an inhibition [1] of 90%, an IC50 [2] of 82 µM and an IC50 [3] of 58 µM. For the same molecule, the IC50 [4] was 107 µM, the inhibition [5] was “inactive” and the inhibition (Rattus norvegicus) was “inactive”. The inhibition [6] was “Active”, the IC50 [7] was 0.057 µM and the IC50 [8] was 563 µM. The Papp (MDCK [9]) was 1.8 ×10⁻⁶ cm/s, the Papp (MDCK [10]) was 63.2 ×10⁻⁶ cm/s and the % response [11] was 92%. The % response [12] was 16%, the % response [13] was 98% and the % response [14] was 91%. For the same molecule, the % response [15] was 101%, the IC50 [16] was 0.054 µM and the Ki [17] was 0.119 µM. It also gave an IC50 [18] of 0.036 µM.
